This is one part of the list. Records with an inconclusive call do not appear. Calls of active or inactive are those of the source.

Three molecules from PubChem BioAssay can be followed below.

Test [1] has as its target Solute carrier family 12 member 5 (Homo sapiens) (UniProt Q9H2X9). As to the kind of experiment: retest of KCC2 transport modulators without sodium – cell-based, HEK293 KCC2, thallium flux, secondary assay, confirmation (AID 1713;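 active means thallium flux slope above the same plate's solvent-only control mean plus 3 SD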). The note with it: FluoZin2 fluorescence, at 10 µM, stronger effect = higher value. An outline of the steps:
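Evaluation: F/F0 slope over 10–20 s post-thallium, baseline-normalized / Material: KCC2-expressing HEK cells / Detection: FluoZin2 fluorescence, 480/540 nm, 1 Hz / Times: 48 min dye loading / Medium: Sodium-free N-methylglucamine chloride buffer / Compound: 10 µM single dose, 0.1% DMSO / Control set: bumetanide and DMSO controls / Probe or stimulus: thallium sulfate stimulus buffer at pH 7.3 / Repeats: duplicates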

Test [2] in a line: PubChem AID 1714.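 Further: raw slope of fluorescence over initial fluorescence between 10 and 20 s after thallium.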 The note with it: HEK293-KCC2 + bumetanide/ouabain, thallium flux FluoZin2; at 10 µM; stronger effect = higher value. An outline of the steps: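 Test system: HEK cells expressing the K-Cl cotransporter KCC2 | Compound: One dose, 10 µM, 0.1% DMSO | Replication: Duplicates | Evaluation: Normalized thallium flux slope | Detection: FluoZin2-AM (0.5 µM) fluorescence, 480 nm ex/540 nm em, 1 Hz kinetic imaging | Incubation: Overnight culture 37 °C, dye loading 48 min | Reagent: Thallium stimulus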

Test [3] addresses Solute carrier family 12 member 5 (Homo sapiens) (UniProt Q9H2X9). As to the kind of experiment: retest of KCC2 transport modulation, ouabain-free – cell-based, HEK293 KCC2, thallium flux, FluoZin2, secondary assay 2, confirmation (AID 1715;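 active means thallium flux slope more than 3 SD above or below the plate's solvent-only control mean, mostly below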;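 further: raw slope with 0.1% DMSO as baseline and bumetanide as block control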). The note with it: HEK293-KCC2, thallium flux FluoZin2 fluorescence; at 10 µM; actives lie on both sides; F/F0 rise rate, 10–20 s post-thallium.

The nature of test [4]: compound effects on native HEK Tl+ uptake – HEK cells, counterscreen 1, counter-screen for KCC2 modulator project, confirmation (AID 1716;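 active means thallium flux rate significantly above the same plate's solvent-only control wells, beyond their mean plus 3 SD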). The note with it: HEK293 parental cells, thallium flux FluoZin2, ouabain; at 10 µM; baseline-ratio fluorescence slope, 10–20 s after thallium. A general note: Counterscreens check selectivity or assay interference.
The target in test [5] is Solute carrier family 12 member 5 (Homo sapiens) (UniProt Q9H2X9). Description: modulation of KCC2 thallium flux in HEK cells – cell-based, ouabain, retest, confirmation (AID 1717;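 active means thallium flux slope beyond 3 SD from same-plate DMSO control mean in most replicates, usually higher, sometimes lower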;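 further: slope of initial-normalized fluorescence between seconds 10 and 20 after thallium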). The note with it: HEK293-KCC2, thallium flux FluoZin2 fluorescence, at 10 µM, bidirectional: low = inhibitor, high = activator.
The nature of test [6]: native HEK Tl+ uptake effects, second counter-screen – HEK cells, counterscreen 2, counter-screen for KCC2 modulator project, confirmation (AID 1718;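 active means thallium flux slope above the same plate's solvent-control mean plus 3 SD in both duplicate wells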;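 further: run without ouabain in cells lacking the KCC2 cotransporter; slope of fluorescence scaled to its starting value between 10 and 20 s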). The note with it: HEK293 parental, thallium flux FluoZin-2 fluorescence slope; at 10 µM. An outline of the steps: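 Material: parental HEK cells. Medium: HBSS, 20 mM HEPES. Reagent: thallium sulfate stimulus, 12 mM in buffer, pH 7.3. Incubation: overnight cell culture at 37 °C, 48 min dye loading, compound before thallium. Signal: FluoZin-2 fluorescence kinetics. Read-out basis: thallium influx rate. Repeats: Per-replicate slope values.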

Test [7] is described as follows: Primary imaging screen for DUSP6 inhibitors that restore phospho-Erk in transfected HeLa cells, chemical complementation (AID 609;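 active means compounds giving at least 50% inhibition in the cell-based MKP-3 phosphatase rescue imaging test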;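 on inhibition: phospho-Erk level distribution per well compared with pooled transfected vehicle control wells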). The note with it: HeLa MKP-3 transfected, phospho-Erk imaging KS statistic, at 10 µM, cells stimulated with TPA for 15 min.
In test [8] the target is Dual specificity protein phosphatase 6 (Homo sapiens) (UniProt Q16828). The description is as above. The note with it: HeLa MKP-3 transfected, phospho-Erk imaging KS statistic; at 10 µM; stronger effect = higher value; cells stimulated with TPA for 15 min.
Test [9] in a line: inhibitors of larval lipid processing in zebrafish, primary screen, whole organism, PED6 fluorescence, gall bladder and intestine (AID 686).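 Further: larvae 5 to 7 days old with five fish per well; signal comes from phospholipase A2 cleavage of quenched PED6 carried via bile; overnight exposure to compound and PED6 before scoring.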 The note with it: Zebrafish larvae PED6 lipid processing, fluorescence scoring; screened at 20 µM (by protocol). An outline of the steps:
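Also added: quenched phospholipase substrate PED6, 100 nM final, ingested by larvae; System: zebrafish larvae, 5-7 d; Quantity: 5 larvae per well; Compound: 20 µM single dose; Schedule: overnight compound and PED6 incubation; Read-out: visual per-well fluorescence inhibition score; Measured by: By-eye fluorescence microscopy; Medium: E3.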

A short description of test [10]: loss of swimming-algae plug formation – whole organism, Chlamydomonas reinhardtii, WT vs cilia-less mutant, absorbance, 96-well, primary screen (AID 463189;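 active means inhibition at or above 50% relative to wild type and mutant plate controls; inactive means inhibition below 50%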;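 further: 0% = wild type cc124 cells in DMSO and 100% = ciliumless bld1 mutant cells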). The note with it: Chlamydomonas reinhardtii gravitaxis, OD600 absorbance, 2 days; at 10 µM; stronger effect = higher value.

Solute carrier family 12 member 5 (Homo sapiens), sequence (Q9H2X9 whole entry, looked up): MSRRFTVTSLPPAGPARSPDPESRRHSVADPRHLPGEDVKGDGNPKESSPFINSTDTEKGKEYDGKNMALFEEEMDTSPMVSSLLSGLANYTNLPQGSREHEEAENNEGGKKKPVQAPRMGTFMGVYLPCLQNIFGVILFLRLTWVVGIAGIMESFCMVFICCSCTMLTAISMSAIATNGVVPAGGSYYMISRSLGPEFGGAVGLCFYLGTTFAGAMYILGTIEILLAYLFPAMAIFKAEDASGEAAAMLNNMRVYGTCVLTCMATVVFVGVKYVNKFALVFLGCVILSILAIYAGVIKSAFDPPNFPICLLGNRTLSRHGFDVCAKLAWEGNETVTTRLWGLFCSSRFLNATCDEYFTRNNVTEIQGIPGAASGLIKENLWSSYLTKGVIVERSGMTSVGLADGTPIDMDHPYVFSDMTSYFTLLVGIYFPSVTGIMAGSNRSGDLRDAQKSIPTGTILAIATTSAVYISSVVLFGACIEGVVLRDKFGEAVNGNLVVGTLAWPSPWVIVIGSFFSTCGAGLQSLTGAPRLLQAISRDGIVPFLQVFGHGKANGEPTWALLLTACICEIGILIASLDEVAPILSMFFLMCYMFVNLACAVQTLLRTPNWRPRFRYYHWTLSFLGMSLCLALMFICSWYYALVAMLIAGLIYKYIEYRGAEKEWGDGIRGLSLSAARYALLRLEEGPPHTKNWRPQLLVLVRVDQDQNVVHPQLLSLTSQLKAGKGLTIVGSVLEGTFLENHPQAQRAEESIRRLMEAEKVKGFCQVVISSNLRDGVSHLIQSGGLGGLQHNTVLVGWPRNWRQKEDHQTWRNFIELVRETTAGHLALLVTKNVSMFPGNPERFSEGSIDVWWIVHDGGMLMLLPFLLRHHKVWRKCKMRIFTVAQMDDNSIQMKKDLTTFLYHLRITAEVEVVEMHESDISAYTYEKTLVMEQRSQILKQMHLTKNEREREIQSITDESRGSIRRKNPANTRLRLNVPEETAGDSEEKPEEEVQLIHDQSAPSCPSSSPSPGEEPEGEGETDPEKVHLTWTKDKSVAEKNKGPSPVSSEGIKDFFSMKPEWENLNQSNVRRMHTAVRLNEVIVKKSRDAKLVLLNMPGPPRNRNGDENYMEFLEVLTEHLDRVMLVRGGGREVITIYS
Dual specificity protein phosphatase 6 (Homo sapiens), sequence (Q16828 whole entry, looked up): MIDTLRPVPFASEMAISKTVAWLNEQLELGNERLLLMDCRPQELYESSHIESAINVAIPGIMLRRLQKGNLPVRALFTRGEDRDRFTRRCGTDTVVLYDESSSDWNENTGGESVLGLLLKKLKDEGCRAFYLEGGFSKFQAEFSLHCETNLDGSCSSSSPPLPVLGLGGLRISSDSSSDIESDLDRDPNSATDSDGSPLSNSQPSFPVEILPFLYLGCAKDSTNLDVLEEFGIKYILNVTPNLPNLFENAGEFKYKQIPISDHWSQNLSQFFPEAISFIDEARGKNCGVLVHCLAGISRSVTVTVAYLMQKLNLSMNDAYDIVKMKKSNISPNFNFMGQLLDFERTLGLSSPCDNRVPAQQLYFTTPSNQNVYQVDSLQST

For the molecule `CCOC(=O)CSc1nnc(CNC(=O)c2cccs2)n1-c1ccccc1`, the normalised thallium flux (F/F0 slope) in test [1] is 0.00872 (inactive). The values for the normalized thallium flux in test [2] and in test [3] were 0.00583 (inactive) and 0.0307 (inactive), respectively. Further, in test [4], the thallium flux rate (normalised fluorescence) was 0.00776 (inactive). The raw Tl+ flux slope (below DMSO = inhibition, above = activation) in test [5] is 0.0178 (inactive). Also, the thallium flux slope in test [6] was 0.0106 (inactive).
In the case of `O=c1c2ccccc2[nH]c(=S)n1CCN1CCC(=C(c2ccc(F)cc2)c2ccc(F)cc2)CC1`, the z-score in [7] (measured here: cell density z-score) was -1.63; in test [7] (measured here: nuclear c-Myc green intensity z-score), -0.997; in [7] (measured here: nuclear pErk red intensity z-score, stronger effect = higher value), 0.771. The inhibition was -4.44% (inactive) in test [8] and -8.89% (inactive) in test [10]. Moreover, the result in [9] was inactive.
`COc1ccccc1-n1cnc2cc(NS(=O)(=O)c3ccccc3)ccc21`: the call in [9] was inactive.

The inhibition is the relative decrease from the control value, in per cent.
